BindingDB's records for doi:10.1021/jm970235u (Takeda Chemical Industries, 1998)
Peptide text beside a SMILES is read from it.

Biological target: Integrin alpha-IIb/beta-3 (Homo sapiens, UniProt P08514+P05106)
Assay: Concentration required to inhibit adenosine diphosphate (ADP) induced aggregation of human platelets by 50% in vitro.
In short: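 PRP obtained by centrifugation and adjusted to […]. PRP stirred at 1000 rpm and prewarmed 2 min at 37 °C with compound. Submaximal ADP added; light-transmittance aggregometry.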

Integrin alpha-IIb/beta-3, sequence (P05106 27-788 limits assumed): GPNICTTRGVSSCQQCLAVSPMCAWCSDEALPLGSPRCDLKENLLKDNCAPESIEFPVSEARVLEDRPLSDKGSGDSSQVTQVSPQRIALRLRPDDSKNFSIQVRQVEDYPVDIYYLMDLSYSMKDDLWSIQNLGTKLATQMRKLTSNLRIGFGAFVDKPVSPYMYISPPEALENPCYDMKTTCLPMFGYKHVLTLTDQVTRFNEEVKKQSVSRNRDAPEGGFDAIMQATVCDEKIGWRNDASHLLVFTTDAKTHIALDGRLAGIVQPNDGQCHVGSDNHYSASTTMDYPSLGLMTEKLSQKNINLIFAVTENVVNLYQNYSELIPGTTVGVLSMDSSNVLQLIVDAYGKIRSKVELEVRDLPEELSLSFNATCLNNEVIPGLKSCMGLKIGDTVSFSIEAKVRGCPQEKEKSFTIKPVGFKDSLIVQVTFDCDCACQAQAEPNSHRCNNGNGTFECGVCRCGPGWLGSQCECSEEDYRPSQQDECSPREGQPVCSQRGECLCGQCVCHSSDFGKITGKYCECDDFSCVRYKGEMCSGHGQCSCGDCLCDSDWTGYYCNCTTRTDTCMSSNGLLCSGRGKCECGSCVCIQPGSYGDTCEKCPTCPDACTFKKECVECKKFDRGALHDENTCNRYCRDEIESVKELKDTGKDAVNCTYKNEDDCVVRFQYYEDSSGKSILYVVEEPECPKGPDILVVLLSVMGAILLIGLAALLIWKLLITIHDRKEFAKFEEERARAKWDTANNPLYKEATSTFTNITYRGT
Integrin alpha-IIb/beta-3, sequence (P08514 32-887 limits assumed): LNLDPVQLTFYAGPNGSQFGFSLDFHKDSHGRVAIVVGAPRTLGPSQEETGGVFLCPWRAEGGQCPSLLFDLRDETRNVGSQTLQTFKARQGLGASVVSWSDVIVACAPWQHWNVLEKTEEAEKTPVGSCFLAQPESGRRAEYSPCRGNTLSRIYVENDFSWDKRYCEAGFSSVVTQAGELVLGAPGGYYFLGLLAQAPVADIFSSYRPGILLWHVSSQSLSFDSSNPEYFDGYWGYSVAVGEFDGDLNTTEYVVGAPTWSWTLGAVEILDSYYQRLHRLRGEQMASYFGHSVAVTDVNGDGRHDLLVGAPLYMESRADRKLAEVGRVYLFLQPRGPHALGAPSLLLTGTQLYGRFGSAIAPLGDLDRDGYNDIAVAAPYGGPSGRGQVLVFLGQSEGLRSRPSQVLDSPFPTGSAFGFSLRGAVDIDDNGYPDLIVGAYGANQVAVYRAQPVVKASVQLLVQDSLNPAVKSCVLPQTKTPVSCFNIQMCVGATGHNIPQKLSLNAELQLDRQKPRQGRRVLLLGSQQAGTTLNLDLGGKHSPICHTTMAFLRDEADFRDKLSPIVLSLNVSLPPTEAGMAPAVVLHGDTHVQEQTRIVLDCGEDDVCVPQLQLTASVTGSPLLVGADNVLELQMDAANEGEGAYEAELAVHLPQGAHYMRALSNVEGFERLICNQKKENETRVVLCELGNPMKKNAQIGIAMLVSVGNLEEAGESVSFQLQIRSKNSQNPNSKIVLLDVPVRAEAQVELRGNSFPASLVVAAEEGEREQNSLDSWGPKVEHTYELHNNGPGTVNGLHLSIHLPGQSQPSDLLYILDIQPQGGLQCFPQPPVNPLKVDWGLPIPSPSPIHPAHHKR
Integrin alpha-IIb/beta-3, sequence (P08514 891-1039 limits assumed): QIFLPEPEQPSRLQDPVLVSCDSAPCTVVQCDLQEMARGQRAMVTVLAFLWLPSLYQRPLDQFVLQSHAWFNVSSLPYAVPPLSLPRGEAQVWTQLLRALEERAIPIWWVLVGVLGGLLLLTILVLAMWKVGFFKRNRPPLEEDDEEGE

| SMILES | IC50 [nM] |
| --- | --- |
| N=C(N)c1ccc(C(=O)NCC(=O)N2CCN(CC(N)=O)C(=O)[C@@H]2CC(=O)O)cc1 [{(S)-1-[2-(4-Carbamimidoyl-benzoylamino)-acetyl]-4-carbamoylmethyl-3-oxo-piperazin-2-yl}-acetic acid] | 30000 |
| COC(=O)CC[C@H]1C(=O)N(CC(=O)O)CCN1C(=O)CNC(=O)c1ccc(CCN(C)C)cc1 [3-((S)-4-Carboxymethyl-1-{2-[4-(2-dimethylamino-ethyl)-benzoylamino]-acetyl}-3-oxo-piperazin-2-yl)-propionic acid methyl ester] | 2300 |
| CN(C)C(N)=Nc1ccc(C(=O)NCC(=O)N2CCN(CC(=O)O)C(=O)[C@@H]2CC(=O)O)cc1 [((S)-4-Carboxymethyl-1-{2-[4-(N',N'-dimethyl-guanidino)-benzoylamino]-acetyl}-3-oxo-piperazin-2-yl)-acetic acid] | 11000 |
| N=C(N)c1ccc(CC(=O)NCC(=O)N2CCN(CC(=O)O)C(=O)[C@@H]2CC(=O)O)cc1 [((S)-1-{2-[2-(4-Carbamimidoyl-phenyl)-acetylamino]-acetyl}-4-carboxymethyl-3-oxo-piperazin-2-yl)-acetic acid] | 1200 |
| N=C(N)c1ccc(C(=O)NCC(=O)N2CCN(CCC(=O)O)C(=O)[C@@H]2CC(=O)O)cc1 [3-{(S)-4-[2-(4-Carbamimidoyl-benzoylamino)-acetyl]-3-carboxymethyl-2-oxo-piperazin-1-yl}-propionic acid] | 30000 |
| N=C(N)NCCCCC(=O)NCC(=O)N1CCN(CC(=O)O)C(=O)[C@@H]1CC(=O)O [{(S)-4-Carboxymethyl-1-[2-(5-guanidino-pentanoylamino)-acetyl]-3-oxo-piperazin-2-yl}-acetic acid] | 3600 |
| NCCCc1ccc(C(=O)NCC(=O)N2CCN(CC(=O)O)C(=O)[C@@H]2CC(=O)O)cc1 [((S)-1-{2-[4-(3-Amino-propyl)-benzoylamino]-acetyl}-4-carboxymethyl-3-oxo-piperazin-2-yl)-acetic acid] | 1030 |
| N=C(N)NCC1CCC(C(=O)NCC(=O)N2CCN(CC(=O)O)C(=O)[C@@H]2CC(=O)O)CC1 (stereo partly drawn) [((S)-4-Carboxymethyl-1-{2-[(4-guanidinomethyl-cyclohexanecarbonyl)-amino]-acetyl}-3-oxo-piperazin-2-yl)-acetic acid] | 1100 |
| N=C(N)c1cccc(C(=O)NCC(=O)N2CCN(CC(=O)O)C(=O)[C@@H]2CC(=O)O)c1 [{(S)-1-[2-(3-Carbamimidoyl-benzoylamino)-acetyl]-4-carboxymethyl-3-oxo-piperazin-2-yl}-acetic acid] | 13000 |
| N=C(N)c1ccc(C(=O)NCC(=O)N2CCN([C@@H](Cc3ccccc3)C(=O)O)C(=O)[C@@H]2CC(=O)O)cc1 [(S)-2-{(S)-4-[2-(4-Carbamimidoyl-benzoylamino)-acetyl]-3-carboxymethyl-2-oxo-piperazin-1-yl}-3-phenyl-propionic acid] | 4100 |
| COC(=O)CN1CCN(C(=O)CNC(=O)c2ccc(C(=N)N)cc2)[C@@H](CC(=O)O)C1=O [{(S)-1-[2-(4-Carbamimidoyl-benzoylamino)-acetyl]-4-methoxycarbonylmethyl-3-oxo-piperazin-2-yl}-acetic acid] | 2600 |
| N=C(N)N1CCC(C(=O)NCC(=O)N2CCN(CC(=O)O)C(=O)[C@@H]2CC(=O)O)CC1 [((S)-1-{2-[(1-Carbamimidoyl-piperidine-4-carbonyl)-amino]-acetyl}-4-carboxymethyl-3-oxo-piperazin-2-yl)-acetic acid] | 800 |
| C[C@@H](C(=O)O)N1CCN(C(=O)CNC(=O)c2ccc(C(=N)N)cc2)[C@@H](CC(=O)O)C1=O [(S)-2-{(S)-4-[2-(4-Carbamimidoyl-benzoylamino)-acetyl]-3-carboxymethyl-2-oxo-piperazin-1-yl}-propionic acid] | 1500 |
| NC(N)=NCCC[C@H](N)C(=O)NCC(=O)N[C@@H](CC(=O)O)C(=O)N[C@@H](Cc1ccccc1)C(=O)O [(R)-3-[2-((S)-2-Amino-5-guanidino-pentanoylamino)-acetylamino]-N-((S)-1-carboxy-2-phenyl-ethyl)-succinamic acid] (H-RGDF-OH) | 48000 |
| CN(C)CCc1ccc(C(=O)NCC(=O)N2CCN(CC(=O)O)C(=O)[C@@H]2CCC(=O)O)cc1 [3-((S)-4-Carboxymethyl-1-{2-[4-(2-dimethylamino-ethyl)-benzoylamino]-acetyl}-3-oxo-piperazin-2-yl)-propionic acid] | 2500 |

These reach a lower IC50. Values come first.

| IC50 [nM] | SMILES |
| --- | --- |
| 740 | N=C(N)c1ccc(C(=O)NCC(=O)N2CCN(CC(=O)O)C(=O)[C@@H]2CC(N)=O)cc1 [{(S)-4-[2-(4-Carbamimidoyl-benzoylamino)-acetyl]-3-carbamoylmethyl-2-oxo-piperazin-1-yl}-acetic acid] |
| 580 | COC(=O)C[C@@H]1C(=O)N(CC(=O)O)CCN1C(=O)CNC(=O)c1ccc(C(=N)N)cc1 [{(R)-4-[2-(4-Carbamimidoyl-benzoylamino)-acetyl]-3-methoxycarbonylmethyl-2-oxo-piperazin-1-yl}-acetic acid] |
| 560 | N=C(N)NCc1ccc(C(=O)NCC(=O)N2CCN(CC(=O)O)C(=O)[C@@H]2CC(=O)O)cc1 [{(S)-4-Carboxymethyl-1-[2-(4-guanidinomethyl-benzoylamino)-acetyl]-3-oxo-piperazin-2-yl}-acetic acid] |
| 350 | NC(N)=Nc1ccc(C(=O)NCC(=O)N2CCN(CC(=O)O)C(=O)[C@@H]2CC(=O)O)cc1 [{(S)-4-Carboxymethyl-1-[2-(4-guanidino-benzoylamino)-acetyl]-3-oxo-piperazin-2-yl}-acetic acid] |
| 150 | NCCc1ccc(C(=O)NCC(=O)N2CCN(CC(=O)O)C(=O)C2)cc1 [(4-{2-[4-(2-Amino-ethyl)-benzoylamino]-acetyl}-2-oxo-piperazin-1-yl)-acetic acid] |
| 130 | NCCc1ccc(C(=O)NCC(=O)N2CCN(CC(=O)O)C(=O)[C@@H]2CC(=O)O)cc1 [((S)-1-{2-[4-(2-Amino-ethyl)-benzoylamino]-acetyl}-4-carboxymethyl-3-oxo-piperazin-2-yl)-acetic acid] |
| 120 | COC(=O)CC[C@H]1C(=O)N(CC(=O)O)CCN1C(=O)CNC(=O)c1ccc(CCN)cc1 [3-((S)-1-{2-[4-(2-Amino-ethyl)-benzoylamino]-acetyl}-4-carboxymethyl-3-oxo-piperazin-2-yl)-propionic acid methyl ester] |
| 110 | N=C(N)c1ccc(C(=O)NCC(=O)N2CCN(CC(=O)O)C(=O)[C@@H]2Cc2ccccc2)cc1 [{(S)-3-Benzyl-4-[2-(4-carbamimidoyl-benzoylamino)-acetyl]-2-oxo-piperazin-1-yl}-acetic acid] |
| 110 | N=C(N)c1ccc(C(=O)NCC(=O)N2CCN(CC(=O)O)C(=O)[C@@H]2CC(=O)O)cc1 |
| 110 | NCCc1ccc(C(=O)NCC(=O)N2CCN(CC(=O)O)C(=O)[C@@H]2CCC(=O)O)cc1 [3-((S)-1-{2-[4-(2-Amino-ethyl)-benzoylamino]-acetyl}-4-carboxymethyl-3-oxo-piperazin-2-yl)-propionic acid] |
| 94 | N=C(N)c1ccc(C(=O)NCC(=O)N2CCN(CC(=O)O)C(=O)C2)cc1 [{4-[2-(4-Carbamimidoyl-benzoylamino)-acetyl]-2-oxo-piperazin-1-yl}-acetic acid] |
| 90 | COC(=O)CC[C@H]1C(=O)N(CC(=O)O)CCN1C(=O)CNC(=O)c1ccc(C(=N)N)cc1 [3-{(S)-1-[2-(4-Carbamimidoyl-benzoylamino)-acetyl]-4-carboxymethyl-3-oxo-piperazin-2-yl}-propionic acid methyl ester] |
| 78 | COC(=O)C[C@H]1C(=O)N(CC(=O)O)CCN1C(=O)CNC(=O)c1ccc(CCN)cc1 [((S)-4-{2-[4-(2-Amino-ethyl)-benzoylamino]-acetyl}-3-methoxycarbonylmethyl-2-oxo-piperazin-1-yl)-acetic acid] |
| 52 | N=C(N)c1ccc(C(=O)NCC(=O)N2CCN(CC(=O)O)C(=O)[C@@H]2CCC(=O)O)cc1 [3-{(S)-1-[2-(4-Carbamimidoyl-benzoylamino)-acetyl]-4-carboxymethyl-3-oxo-piperazin-2-yl}-propionic acid] |
